Screening data (PubChem BioAssay)
Sampled rows, rich in hits. Any-hit rate of the full collection: about 29%.
Ecoli WT expand = growth inhibitors of E. coli BW25113 wild type; OD600 absorbance; growth inhibition, % at 100 µM; actives 0.15% (n = 98,000);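 active means growth inhibition above about 50% at one test dose, limit read from the data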;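 further: growth measured after 20 h incubation at 37 °C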
CYP2C9 act = activators of human CYP2C9 | P11712 | recombinant CYP2C9, luciferin-H conversion, luminescence; hits give high values; factor 1 = untreated enzyme, 0 = blocked | activation factor at 5 µM | actives 1.4% (n = 96,000);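 active means activation factor of 2 or more for CYP2C9 at a 5 µM dose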;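 further: 0 = sulfaphenazole-blocked wells and 1 = vehicle-only wells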
Target sequence (P11712 whole entry, looked up): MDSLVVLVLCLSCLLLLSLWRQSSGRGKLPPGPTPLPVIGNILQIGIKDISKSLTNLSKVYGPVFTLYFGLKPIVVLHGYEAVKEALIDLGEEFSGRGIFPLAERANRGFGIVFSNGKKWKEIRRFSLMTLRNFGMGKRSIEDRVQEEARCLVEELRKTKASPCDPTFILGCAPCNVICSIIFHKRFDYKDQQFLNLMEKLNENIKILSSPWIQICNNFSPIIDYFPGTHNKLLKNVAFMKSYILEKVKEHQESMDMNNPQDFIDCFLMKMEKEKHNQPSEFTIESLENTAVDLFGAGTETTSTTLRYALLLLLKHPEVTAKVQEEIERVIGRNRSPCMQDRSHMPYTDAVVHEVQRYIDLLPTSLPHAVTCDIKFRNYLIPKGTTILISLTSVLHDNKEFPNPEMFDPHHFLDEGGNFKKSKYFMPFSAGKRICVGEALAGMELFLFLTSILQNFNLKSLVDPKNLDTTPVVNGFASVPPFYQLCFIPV
CYP2C19 activ = activators of human cytochrome P450 2C19 | P33261 | recombinant CYP2C19, luciferin-H EGE luminescence; hits give high values; 0 = fully inhibited enzyme, 1 = untreated enzyme | activation factor at 5 µM | 96,000 tested, under 10 active | AID 1025;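 active means activation factor of at least 2 at 5 µM in the primary screen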;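 further: 0 = wells with 2.5 mM tranylcypromine and 1 = vehicle-only wells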
CYP2C19 inhib = human CYP2C19 inhibition; CYP2C19 Supersomes, luciferin-H EGE luminescence, 30 min; inhibition, % at 5 µM; actives 21% (n = 96,000); AID 778;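 active means CYP2C19 inhibition above a set limit at 5 µM in the primary screen, cut at about 50% in these data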;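 further: plate controls were negative control wells for no effect and 2.5 mM tranylcypromine positive control for full effect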
CYP2C9 inhib = blocks human cytochrome P450 2C9 | CYP2C9 Supersomes, luciferin-H conversion, luminescence | inhibition, % at 5 µM | actives 20% (n = 96,000) | AID 777;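 active means blocking of liver enzyme CYP2C9 beyond about 50% at 5 µM, limit read from the data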
tolC growth inh = E. coli tolC mutant growth inhibition; E. coli BW25113 tolC mutant growth, OD615; growth inhibition, % at 10 µM (by protocol); actives 2.2% (n = 65,000);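 active means growth inhibition at or above a cutoff equal to the mean over every tested compound plus 3 SD, cut at about 60% in these data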;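 further: growth measured after 20 h incubation at 37 °C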
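Assay system: tolC-deleted E. coli BW25113. Medium: kanamycin-containing LB broth (50 µg/mL). Dosing: 10 µM final, single dose. Timing: bacterial growth with compound for 20 h at 37 °C. Detection: A615 absorbance measurement. Read-out basis: growth inhibition in percent.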
The depositor's hits bear a star; · = no result shown.

SMILES	Ecoli WT expand	CYP2C9 act	CYP2C19 activ	CYP2C19 inhib	CYP2C9 inhib	tolC growth inh
Cc1cc2c(c(=O)o1)C(Cc1ccccc1)C(C#N)=C(N)O2 (stereo unspecified)	4	0.4	0.1	86*	63*	-3
COc1cc(C2CC(=O)N3CN(Cc4ccco4)CSC3=C2C#N)ccc1OCc1ccccc1 (stereo unspecified)	6	0.2	0.7	25	83*	8
CCN(CC(=O)N1CCN(C)CC1)S(=O)(=O)c1ccc(Cl)cc1	-2	0.7	1.1	-7	31	5
Clc1ccccc1OCCn1ccnc1	9	0.3	0.3	66*	74*	-2
COc1cc(Sc2ccc(C)cc2)c(OC)cc1N	7	0.6	0.3	68*	35	25
CS(=O)(=O)N(CC(=O)Nc1cccc(Cl)c1Cl)c1ccccc1	0	0.2	0.7	30	78*	·
CS(=O)(=O)N1N=C(c2ccc3nccnc3c2)CC1c1ccccc1 (stereo unspecified)	1	0.6	0.7	27	42	·
COC(=O)c1ccsc1NC(=O)CN1CCN(Cc2ccc3c(c2)OCO3)CC1	-14	0.4	0.5	46	56*	·
COc1ccc2[nH]c(O)c(NC(C)=O)c2c1	-4	0.4	0.9	8	63*	-12
Cc1ccc2c(c1C)NC(C)CC2C (stereo unspecified)	-4	1.2	1.1	-14	-19	-14
Clc1cccc(Cl)c1Cn1cnc2c(NCc3ccco3)ncnc21	-5	0.9	1.1	-7	14	·
CN=C1SC(CC(=O)Nc2cc(Cl)ccc2Cl)C(=O)N1C (stereo unspecified)	5	0.9	0.4	60*	6	-5
O=C(C(Cc1ccccc1)n1cccc1)N1CCN(c2ncccn2)CC1 (stereo unspecified)	-7	0.3	0.6	43	69*	-4
Cc1c(NC(=O)C2C3C=CC(C3)C2C(=O)O)c(=O)n(-c2ccccc2)n1C (stereo unspecified)	-1	0.9	0.9	5	11	·
CCCCn1nnnc1SCC(=O)Nc1ccc2c(c1)OCCO2	4	0.4	0.3	67*	59*	-9
CN1CCN(Cc2cccc(Oc3ccccc3)c2)CC1	7	0.9	0.3	69*	10	·
Cc1ccc(C(O)c2ccncc2)cc1 (stereo unspecified)	9	0.2	0.3	72*	78*	·
CCCNC(=O)c1ccccc1NS(=O)(=O)c1ccc2c(c1)OCCO2	2	2*	0.6	44	-104	2
C=CCOC(=O)c1ccc(-n2cncn2)nc1	3	0.7	0.2	80*	31	·
Clc1cccc(-c2nn3c(Cn4cnc5ccccc54)nnc3s2)c1	-4	0.7	0.9	14	28	9
CC(=O)C1=C(O)C(=O)N(CCN2CCOCC2)C1c1ccccc1 (stereo unspecified)	7	0.8	1	-3	15	-11
CCC(=O)Nc1cccc(NC(=O)CSc2nnc(-c3ccc(NS(C)(=O)=O)cc3)n2CC)c1	-1	0.5	0.6	36	54*	·
O=c1ccn(-c2cccc(C(F)(F)F)c2)nc1-c1ccn(-c2ccccc2)n1	1	0.2	0.6	36	80*	·
COc1ccc(/C(O)=C2\C(=O)C(=O)N(CCCN(C)C)C2c2ccccc2F)cc1Cl (stereo unspecified)	·	0.7	0.9	8	26	-27
Cc1ccccc1C(=O)Nc1nncs1	-1	1	0.9	7	4	·
SMILES	Ecoli WT expand	CYP2C9 act	CYP2C19 activ	CYP2C19 inhib	CYP2C9 inhib	tolC growth inh
Cc1ccnc(SCCn2c(N3CCC(C)CC3)nc3c2c(=O)[nH]c(=O)n3C)n1	4	0.9	1	2	9	8
O=[N+]([O-])c1ccc2nc(/C=C/c3ccc(Cl)cc3)[nH]c2c1	14	0.6	0.7	32	43	·
COc1ccc(Cl)cc1N1C(=O)/C(=C\c2sccc2C)N=C1SCC(=O)NC1CC1	-8	0	0	97*	97*	·
Cc1cc(NC(=O)CSc2nc3c(sc4ccccc43)c(=O)n2CCc2ccccc2)n[nH]1	-4	0.6	0.1	94*	36	·
COC(=O)C1CCN(C(=O)C(C)Oc2ccc(Cl)cc2Cl)CC1 (stereo unspecified)	7	0.8	0.1	90*	18	1
Cc1ccc(Oc2nc3ccccc3n3c(C)nnc23)c(C)c1	-3	0.9	0.9	11	14	·
CCOC(=O)Cn1nc(C)n(-c2ccc(C)cc2)c1=O	0	1	1.1	-7	-2	·
CCOC(=O)C1CCCN(C(=O)Cc2ccc(Cl)cc2)C1 (stereo unspecified)	-1	0.2	0.7	30	76*	·
Cc1ccc(N(CC(=O)NC2CCCC2)C(=O)CCCC(=O)Nc2ccccn2)cc1C	0	0.4	0.4	56*	56*	-3
O=c1c2ccccc2nc2n1C(CSc1ccc(Br)cc1)CN2 (stereo unspecified)	5	1.1	1.1	-14	-13	·
Cc1occc1-c1nnc(SCC(=O)NCc2ccco2)n1CC(C)C	10	1.2	0.9	6	-18	1
Cc1n[nH]c(C)c1S(=O)(=O)N1CCN(C(=O)c2ccco2)CC1	3	0.8	1	-3	19	-17
CCN(CC)S(=O)(=O)c1ccc2[nH]c(=O)[nH]c2c1	-6	1.1	0.9	10	-11	-6
Cc1cc(C)n(-c2nc(NCc3cccnc3)c3c4c(sc3n2)COC(C)(C)C4)n1	9	0.4	0.6	39	59*	30
CCOC(=O)C1C(=O)CC(C)(O)C(C(=O)OCC)C1c1ccc(OCC)cc1 (stereo unspecified)	-2	0.9	1	1	7	-3
CSc1nc(C)c(CCOC(=O)c2cccc(C)c2)c(=O)[nH]1	-4	0.7	0.9	13	26	·
CCN(CC)CCNC(=O)CCn1c(=S)[nH]c2cc3c(cc2c1=O)OCO3	2	1	1.1	-13	0	-19
CC(NC(=O)c1ccccc1Br)c1nnc(SCc2ccc([N+](=O)[O-])cc2)n1C (stereo unspecified)	-1	1	1.1	-7	-2	·
O=C(NCc1ccccc1)C1CC2CCCC(C1)C2=O (stereo unspecified)	-16	1.1	1	-4	-8	-7
COc1ccc(C(C)=O)cc1COC(=O)c1c(C)noc1C	-4	0.5	0.4	61*	52*	7
O=C(CSCc1cccc(Cl)c1)N1CCN(Cc2ccc3c(c2)OCO3)CC1	-1	0.8	0.7	31	16	·
O=C(/C=C/c1ccc2ccccc2c1)c1ccoc1	-6	0.7	0.4	58*	34	·
COc1cccc(OCc2nnc(SCC(=O)NCc3ccco3)n2C)c1	5	1	1	0	-4	·
O=C(Nc1nncs1)c1ccc(S(=O)(=O)c2ccccc2)cc1	-1	0.4	1.2	-19	60*	6
